Experimental data reported in PMC7103123 (Toxicology and Applied Pharmacology, 2017).

Legend:
[1] = test system: ST cells; assay: Cytotoxicity assay in TGEV infected ST cells; type: cell-based, swine; conditions: read-out: ST CC50; cytotoxicity in TGEV infected ST cells at 6 h.p.i.
Outline: (§1)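 Cytotoxicity is measured in TGEV-infected ST cells in parallel with the immunofluorescence replication assay, with compound pretreatment for 1 h. CC50 is read at 6 h.p.i. Means ± S.D. come from 3–5 independent experiments, each in duplicate.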

[2] = test system: caspase-3 activation in TGEV infected ST cells; assay: Western blot for TGEV induced caspase-3 activation in ST cells; type: cell-based, swine; conditions: 1 μM, 18 h.p.i.
Outline: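 TGEV-infected swine testicular (ST) cells were treated with test compound at the indicated concentrations and harvested at 18 h post-infection. Lysates were analysed by western blot with antibodies against caspase-3 to detect its activation, plus TGEV N protein and β-actin as the loading control. A reference anti-TGEV compound served as the positive control.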

[3] = Cytotoxicity assay in TGEV infected ST cells; type: cell-based, swine; conditions: swine
Outline: as §1

[4] = test system: TGEV; assay: Effect of Na^+/K^+-ATPase activators on TGEV activity in ST cells; type: cell-based, porcine transmissible gastroenteritis virus; conditions: Fig. 4D-b
[5] = test system: TGEV; assay: Anti-TGEV IC50 of cardenolides alone or combined with aldosterone or Db cAMP; type: cell-based, porcine transmissible gastroenteritis virus; conditions: Fig. 4D-c
[6] = test system: Na^+/K^+-ATPase; assay: Na^+/K^+-ATPase protein level in ST cells; type: cell-based, swine; conditions: Fig. 4D-a
[7] = test system: TGEV; assay: Cytopathic effect assay in TGEV infected ST cells; type: cell-based, porcine transmissible gastroenteritis virus; conditions: 1 μM, TGEV 3.5 MOI, 18 h.p.i.
Outline: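 ST cells are pretreated with test compound for 1 h, then TGEV-infected at MOI 3.5, with mock-infected controls. At 18 h.p.i., cytopathic effect (rounding, enlargement, syncytia, detachment) is scored and viability is measured by MTS. Survival is compared with vehicle-treated infected cells by Student t-test. Three independent experiments.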

[8] = test system: TGEV N protein; assay: Western analysis for TGEV N protein expression in infected ST cells; type: cell-based, porcine transmissible gastroenteritis virus
Outline: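 Western blot for TGEV N protein in infected ST cells. In the titer-linked set, compound is added 1 h before TGEV (0.01 MOI), with 22 h incubation at 37 °C. Adherent cells are harvested for blotting while supernatants go to titration. Three or more independent experiments.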

Compound: Reevesioside F
- CC50 [1]: > 10 µM
- protection against caspase-3 activation [2]: strong protection

Compound: C[C@@H]1O[C@@H](O[C@H]2C[C@@H](O)[C@]3(CO)[C@H]4[C@H](O)C[C@]5(C)[C@@H](C6=CC(=O)OC6)CC[C@]5(O)[C@@H]4CC[C@]3(O)C2)[C@H](O)[C@H](O)[C@H]1O [Ouabain, ouabain]
- CC50 at 6 h post infection [3]: > 10 µM
- protection against caspase-3 activation [2]: strong protection

Compound: C[C@]12CC[C@H](O)C[C@H]1CC[C@@H]1[C@@H]2CC[C@]2(C)[C@@H](C3=CC(=O)OC3)CC[C@]12O [Digitoxigenin, digitoxigenin]
- CC50 at 6 h post infection [3]: > 10 µM

Compound: Reevesioside H /epi-Reevesioside H
- CC50 [1]: > 50 µM

Compound: Reevesioside I /epi-Reevesioside I
- CC50 [1]: > 50 µM

Compound: C[C@H]1O[C@@H](O[C@H]2[C@@H](O)C[C@H](O[C@H]3[C@@H](O)C[C@H](O[C@H]4CC[C@@]5(C)[C@H](CC[C@@H]6[C@@H]5C[C@@H](O)[C@]5(C)[C@@H](C7=CC(=O)OC7)CC[C@]65O)C4)O[C@@H]3C)O[C@@H]2C)C[C@H](O)[C@@H]1O [Digoxin, digoxin]
- CC50 at 6 h post infection [3]: > 10 µM

Compound: Reevesioside B
- CC50 [1]: > 50 µM

Compound: CCCC(=O)Nc1ncnc2c1ncn2[C@@H]1O[C@@H]2COP(=O)([O-])O[C@H]2[C@H]1OC(=O)CCC.[Na+] [Db cAMP, N6,2′-O-Dibutyryladenosine 3′,5′-cyclic monophosphate sodium salt]
- infectivity of TGEV [4]: increased the infectivity
- effect on anti-TGEV activity of cardenolides [5]: able to antagonize
- Na^+/K^+-ATPase protein level in ST cells [6]: moderately augmented

Compound: Reevesioside D
- CC50 [1]: > 50 µM

Compound: COc1cc2c3c(c4cc(OC)c(OC)cc4c2cc1OC)CN1CCC[C@@H]1C3 [Tylophorine]
- protection against cytopathic effect [7]: displayed protection
- CC50 at 6 h post infection [3]: > 10 µM

Compound: C[C@]12CCC(=O)C=C1CC[C@@H]1[C@@H]2[C@@H](O)C[C@]2(C=O)[C@@H](C(=O)CO)CC[C@@H]12 [Aldosterone, aldosterone]
- infectivity of TGEV [4]: increased the infectivity
- effect on anti-TGEV activity of cardenolides [5]: able to antagonize
- Na^+/K^+-ATPase protein level in ST cells [6]: moderately augmented

Compound: Reevesioside E
- CC50 [1]: > 50 µM

Compound: C[C@H]1O[C@@H](O[C@H]2[C@@H](O)C[C@H](O[C@H]3[C@@H](O)C[C@H](O[C@H]4CC[C@@]5(C)[C@H](CC[C@@H]6[C@@H]5CC[C@]5(C)[C@@H](C7=CC(=O)OC7)CC[C@]65O)C4)O[C@@H]3C)O[C@@H]2C)C[C@H](O)[C@@H]1O [Digitoxin, digitoxin]
- CC50 at 6 h post infection [3]: > 10 µM
- protection against caspase-3 activation [2]: strong protection

Compound: Reevesioside C
- CC50 [1]: > 50 µM

Compound: CO[C@H]1C[C@H](O[C@H]2CC[C@@]3(C)[C@H](CC[C@@H]4[C@@H]3CC[C@]3(C)[C@@H](C5=CC(=O)OC5)[C@@H](OC(C)=O)C[C@]43O)C2)O[C@@H](C)[C@@H]1O [Oleandrin, oleandrin]
- CC50 at 6 h post infection [3]: > 10 µM
- protection against caspase-3 activation [2]: strong protection
- N protein expression in TGEV infected ST cells ([8]; TGEV 0.01 MOI, 22 h.p.i. (Fig. 3B)): dose dependant manner
- N protein expression by western analyses in TGEV infected ST cells ([8]; various doses (Fig. 1D)): dose dependent manner of decreases
